The values below come from ChEMBL document CHEMBL1157359, “Binding of ceftobiprole and comparators to the penicillin-binding proteins of Escherichia coli, Pseudomonas aeruginosa, Staphylococcus aureus, and Streptococcus pneumoniae” (Antimicrob Agents Chemother, 2007).

Each structure is given as a SMILES string. ≈ marks a conversion by molar mass, not a printed value. Bounds are passed on as bounds.

Assay [1] is described as follows: Inhibition of bocillin FL binding to Pseudomonas aeruginosa PAO1 penicillin-binding protein 4. In short, it runs like this:
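P. aeruginosa PAO1 PBPs were isolated and competed with 10 drug concentrations from 0.06 μg/ml to 32 μg/ml before Bocillin FL labeling. Bands were detected by fluorescence imaging. IC50 was taken as 50% inhibition of Bocillin FL binding versus the no-drug sample.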

Assay [2] has as its system Streptococcus pneumoniae. In words: Antibacterial activity against penicillin-susceptible Streptococcus pneumoniae OC 8865 by CLSI method. The class given is functional.
Assay [3] can be described thus: Inhibition of bocillin FL binding to penicillin-susceptible Streptococcus pneumoniae OC 8865 penicillin-binding protein 3. The procedure, abridged:
(§1)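 Whole S. pneumoniae cells were used rather than isolated membranes. Cells were competed with drug and then labeled with Bocillin FL, and PBP bands were visualized by fluorescence imaging. IC50 is the drug concentration that inhibits Bocillin FL binding to each PBP by 50% relative to a no-drug control.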

Assay [4] addresses T1, Penicillin-binding protein 2 (Staphylococcus aureus, UniProt Q53729).
T1 sequence (Q53729 whole entry): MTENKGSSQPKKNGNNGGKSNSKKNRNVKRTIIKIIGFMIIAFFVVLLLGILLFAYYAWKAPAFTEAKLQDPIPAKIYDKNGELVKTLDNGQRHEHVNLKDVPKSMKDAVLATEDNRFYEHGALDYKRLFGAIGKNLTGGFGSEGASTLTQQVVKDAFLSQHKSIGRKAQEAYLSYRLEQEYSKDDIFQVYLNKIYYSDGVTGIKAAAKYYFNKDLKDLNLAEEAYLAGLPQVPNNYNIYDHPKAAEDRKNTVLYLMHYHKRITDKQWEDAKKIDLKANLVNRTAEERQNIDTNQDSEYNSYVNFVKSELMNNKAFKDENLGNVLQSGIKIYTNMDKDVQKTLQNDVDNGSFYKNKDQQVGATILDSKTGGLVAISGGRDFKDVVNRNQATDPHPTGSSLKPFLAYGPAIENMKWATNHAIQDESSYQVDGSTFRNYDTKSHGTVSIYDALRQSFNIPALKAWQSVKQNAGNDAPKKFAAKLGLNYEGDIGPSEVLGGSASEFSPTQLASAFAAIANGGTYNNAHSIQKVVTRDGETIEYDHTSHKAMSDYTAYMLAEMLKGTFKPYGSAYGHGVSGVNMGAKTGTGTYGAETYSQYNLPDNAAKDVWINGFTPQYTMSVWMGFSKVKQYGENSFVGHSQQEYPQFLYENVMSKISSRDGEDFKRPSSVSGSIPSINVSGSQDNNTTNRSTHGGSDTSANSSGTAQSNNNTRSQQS
Nature of the assay: Inhibition of bocillin FL binding to methicillin-susceptible Staphylococcus aureus ATCC 29213 penicillin-binding protein 2. In short, it runs like this: (§2)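 Isolated S. aureus ATCC 29213 PBPs exposed to drug over 0.001 μg/ml to 50 μg/ml, followed by Bocillin FL labeling and fluorescence imaging. IC50 is 50% inhibition of Bocillin FL binding relative to no-drug control.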

The nature of assay [5]: Inhibition of bocillin FL binding to penicillin-resistant Streptococcus pneumoniae OC 8819 penicillin-binding protein 1a. In short, it runs like this: as §1
For assay [6], the system named is Staphylococcus aureus. In words: Antibacterial activity against methicillin-susceptible Staphylococcus aureus ATCC 29213 by CLSI method. The class given is functional.
Assay [7] in a line: Inhibition of bocillin FL binding to penicillin-resistant Streptococcus pneumoniae OC 8819 penicillin-binding protein 2a. The procedure, abridged:
as §1

The target of assay [8] is Penicillin-binding protein 3 (Pseudomonas aeruginosa, UniProt Q51504). Nature of the assay: Inhibition of bocillin FL binding to Pseudomonas aeruginosa PAO1 penicillin-binding protein 3. The procedure, abridged: (§3)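 Isolated P. aeruginosa PAO1 PBPs; drug added at 10 concentrations, 0.06 μg/ml to 32 μg/ml, before Bocillin FL labeling. Labeled PBPs imaged. IC50 is the drug level cutting Bocillin FL binding by 50% versus a no-drug sample.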

The nature of assay [9]: Inhibition of bocillin FL binding to Pseudomonas aeruginosa PAO1 penicillin-binding protein 5/6. In short, it runs like this: as §3
In assay [10] the target is T2, Penicillin-binding protein 4 (Staphylococcus aureus, UniProt P72355).
T2 sequence (P72355 whole entry): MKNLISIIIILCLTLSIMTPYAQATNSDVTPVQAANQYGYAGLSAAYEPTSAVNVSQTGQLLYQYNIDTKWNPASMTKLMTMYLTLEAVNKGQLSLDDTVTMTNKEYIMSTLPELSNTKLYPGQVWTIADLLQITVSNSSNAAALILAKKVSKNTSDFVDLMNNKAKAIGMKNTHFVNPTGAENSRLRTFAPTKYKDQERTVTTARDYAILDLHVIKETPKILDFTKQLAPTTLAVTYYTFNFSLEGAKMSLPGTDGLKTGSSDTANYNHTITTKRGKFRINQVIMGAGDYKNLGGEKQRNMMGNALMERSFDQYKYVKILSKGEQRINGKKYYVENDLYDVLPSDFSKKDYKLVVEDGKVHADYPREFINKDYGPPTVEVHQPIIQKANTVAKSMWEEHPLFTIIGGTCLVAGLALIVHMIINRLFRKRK
Nature of the assay: Inhibition of bocillin FL binding to methicillin-susceptible Staphylococcus aureus ATCC 29213 penicillin-binding protein 4. In short, it runs like this:
as §2

Assay [11] deals with T3, Penicillin-binding protein 1 (Staphylococcus aureus, UniProt Q53725).
T3 sequence (Q53725 whole entry): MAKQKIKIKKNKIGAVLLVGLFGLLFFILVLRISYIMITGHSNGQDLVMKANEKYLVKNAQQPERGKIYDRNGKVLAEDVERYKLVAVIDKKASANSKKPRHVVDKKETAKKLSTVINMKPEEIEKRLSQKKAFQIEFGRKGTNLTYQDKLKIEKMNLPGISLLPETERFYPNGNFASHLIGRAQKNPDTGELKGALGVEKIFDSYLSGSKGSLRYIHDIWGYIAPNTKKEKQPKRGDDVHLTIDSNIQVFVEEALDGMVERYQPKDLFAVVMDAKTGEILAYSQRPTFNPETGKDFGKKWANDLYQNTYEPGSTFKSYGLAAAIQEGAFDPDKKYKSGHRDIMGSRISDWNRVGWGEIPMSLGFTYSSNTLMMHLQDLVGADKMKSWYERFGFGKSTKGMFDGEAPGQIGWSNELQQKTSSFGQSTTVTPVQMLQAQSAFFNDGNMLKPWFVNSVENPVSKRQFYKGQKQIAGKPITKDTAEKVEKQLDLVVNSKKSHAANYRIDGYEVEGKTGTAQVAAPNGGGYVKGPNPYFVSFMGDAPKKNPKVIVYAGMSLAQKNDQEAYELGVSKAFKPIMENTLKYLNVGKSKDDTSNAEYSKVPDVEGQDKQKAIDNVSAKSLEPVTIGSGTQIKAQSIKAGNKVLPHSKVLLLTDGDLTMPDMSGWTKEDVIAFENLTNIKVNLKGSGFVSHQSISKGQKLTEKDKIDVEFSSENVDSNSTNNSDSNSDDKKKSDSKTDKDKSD
Nature of the assay: Inhibition of bocillin FL binding to methicillin-susceptible Staphylococcus aureus ATCC 29213 penicillin-binding protein 1. The procedure, abridged: as §2

Penicillin-binding protein 3, sequence (Q51504 whole entry): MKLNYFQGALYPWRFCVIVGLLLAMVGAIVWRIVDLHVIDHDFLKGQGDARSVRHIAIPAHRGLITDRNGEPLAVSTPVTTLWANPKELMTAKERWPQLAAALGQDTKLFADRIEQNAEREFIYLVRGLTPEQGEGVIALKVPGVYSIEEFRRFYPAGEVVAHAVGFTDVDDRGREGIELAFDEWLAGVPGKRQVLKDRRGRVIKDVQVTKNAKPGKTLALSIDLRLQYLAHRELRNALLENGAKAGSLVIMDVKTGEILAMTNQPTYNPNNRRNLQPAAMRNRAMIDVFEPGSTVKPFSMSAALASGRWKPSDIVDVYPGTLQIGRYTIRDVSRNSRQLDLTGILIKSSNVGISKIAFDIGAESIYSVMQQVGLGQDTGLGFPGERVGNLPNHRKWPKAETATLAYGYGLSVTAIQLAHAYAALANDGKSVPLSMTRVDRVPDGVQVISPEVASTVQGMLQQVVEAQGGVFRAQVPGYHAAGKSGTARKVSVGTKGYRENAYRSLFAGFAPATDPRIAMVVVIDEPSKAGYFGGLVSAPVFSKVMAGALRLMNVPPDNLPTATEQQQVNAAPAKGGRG

On to `Nc1nc(/C(=N/O)C(=O)N[C@@H]2C(=O)N3C(C(=O)O)=C(/C=C4\CCN([C@@H]5CCNC5)C4=O)CS[C@H]23)ns1` [CEFTOBIPROLE], for which the IC50 in assay [1] was 0.2 µg/mL (≈ 0.374 µM); in [3], 0.02 µg/mL (≈ 0.0374 µM); in assay [4], 935 nM; in assay [5], 0.1 µg/mL (≈ 0.187 µM); in [7], 0.1 µg/mL (≈ 0.187 µM); in [8], 187 nM. For the same compound, the IC50 in assay [9] is more than 32 µg/mL; in [10], 1870 nM; in [11], 187 nM. Besides, the minimum inhibitory concentration (MIC) was determined as 0.008 µg/mL (≈ 0.015 µM) in assay [2] and 0.25 µg/mL (≈ 0.468 µM) in assay [6].
As to `CO/N=C(\C(=O)N[C@@H]1C(=O)N2C(C(=O)O)=C(CSc3nc(=O)c(O)nn3C)CS[C@H]12)c1csc(N)n1` (stereo in doubt) [CEFTRIAXONE], the minimal inhibitory concentration (MIC) amounted to 0.03 µg/mL (≈ 0.0541 µM) in [2] and 2 µg/mL (≈ 3.61 µM) in [6]. Further, the IC50 in [3] is 0.02 µg/mL (≈ 0.0361 µM); in assay [4] it was 180 nM; in assay [5] it was 0.02 µg/mL (≈ 0.0361 µM); in assay [7], 0.5 µg/mL (≈ 0.902 µM); in assay [10], 18000 nM; in [11] it was 902 nM.
`CC(C)(O/N=C(\C(=O)N[C@@H]1C(=O)N2C(C(=O)[O-])=C(C[n+]3ccccc3)CS[C@H]12)c1csc(N)n1)C(=O)O` [CEFTAZIDIME]: the results for the IC50 in assay [1], in assay [8] and in [9] were 2 µg/mL (≈ 3.66 µM), 183 nM and more than 32 µg/mL, respectively.

For orientation: IC50 means the concentration that inhibits the measured activity by half. Low values mean higher potency, high ones lower potency. As usually defined, the MIC is the smallest concentration in the dilution series that meets the test's criterion for growth inhibition. Low values mean inhibition by little substance, high ones a need for much substance.
